From ChEMBL document CHEMBL5661985, “In silico design of novel probes for the atypical opioid receptor MRGPRX2” (Nat Chem Biol, 2017)
The source made the active and inactive calls. No cut-off for these calls is given here.

Key:
[1] = molecular target: T1, Mas-related G-protein coupled receptor member X2 (Homo sapiens, UniProt Q96LB1); experiment: Agonist activity at N-terminal Flag-tagged human MRGPRX2 receptor expressed in tetracycline-induced FLP-IN/T-REX 293 cells assessed as increase in intracellular calcium release by FLIPR assay; format: functional, cell-based
T1 sequence (Q96LB1 whole entry): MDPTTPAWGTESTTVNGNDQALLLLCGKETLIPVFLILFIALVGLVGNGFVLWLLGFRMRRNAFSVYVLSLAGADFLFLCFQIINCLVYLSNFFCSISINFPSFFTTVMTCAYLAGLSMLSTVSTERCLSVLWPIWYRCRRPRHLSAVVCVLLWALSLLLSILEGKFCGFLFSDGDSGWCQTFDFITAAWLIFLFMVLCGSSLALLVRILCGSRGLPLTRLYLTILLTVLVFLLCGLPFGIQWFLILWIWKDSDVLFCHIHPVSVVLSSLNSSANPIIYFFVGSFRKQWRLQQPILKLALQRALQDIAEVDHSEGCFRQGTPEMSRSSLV

[2] = molecular target: T2, Kappa-type opioid receptor (Homo sapiens, UniProt P41145); experiment: Agonist activity at KOR (unknown origin) by Glo sensor assay; format: functional
[3] = molecular target: T3, Mas-related G-protein coupled receptor member X2 (Homo sapiens) (UniProt Q96LB1); experiment: Agonist activity at MRGPRX2 receptor in human LAD2 cells transfected with MRGPRX2 siRNA assessed as increase in degranulation incubated for 30 mins by beta-hexosaminidase assay; format: functional, cell-based
T3 sequence (whole entry): T1 sequence (Q96LB1 whole entry)
In short: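 LAD2 cells (1.2 million/well) transfected with 25 nM MRGPRX2 siRNA pool or non-targeting pool, 72 h; 200,000 cells taken for β-hexosaminidase assay with EC80 concentration of agonist, 30 min 37°C; knockdown checked by qRT-PCR on 1 million cells; fold change % degranulation versus DMSO; two-way ANOVA with Sidak test.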

HTLA [4] = experiment: Agonist activity at MRGPRX2 D184E mutant (unknown origin) expressed in HTLA cells assessed as induction of beta-arrestin 2 recruitment incubated for 18 to 24 hrs by PRESTO-Tango assay; format: cell-based; details: Homo sapiens, time 18-24 hrs
In short: (§1)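 β-arrestin2 recruitment by PRESTO-Tango: HTLA cells transiently transfected (calcium phosphate) with codon-optimized MRGPRX2-Tango (WT or point mutant) or MRGPRB2-Tango, plated next day 20,000 cells/well on poly-L-lysine; drug in HBSS/20 mM HEPES/0.3% BSA pH 7.4 for 18–24 h; Bright-Glo luminescence (RLU); curves n=3 in triplicate, mutants n=4 in triplicate.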

HTLA [5] = experiment: Agonist activity at MRGPRX2 D184N mutant (unknown origin) expressed in HTLA cells assessed as induction of beta-arrestin 2 recruitment incubated for 18 to 24 hrs by PRESTO-Tango assay; format: cell-based; details: Homo sapiens, time 18-24 hrs; in short: as §1
[6] = molecular target: T3, Mas-related G-protein coupled receptor member X2 (Homo sapiens); experiment: Agonist activity at MRGPRX2 receptor in human LAD2 cells assessed as increase in degranulation incubated for 30 mins by beta-hexosaminidase assay; format: functional, cell-based; details: filed as agonist
In short: (§2)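 β-Hexosaminidase release: LAD2 cells in fresh medium 18 h, washed in Tyrode's buffer pH 7.4, 10,000 cells/well; drug (single concentration or 8-point curve) added in triplicate, 30 min 37°C; supernatant and Triton X-100 lysate each reacted with NAG in citrate pH 4.5 for 90 min 37°C, stopped with carbonate pH 10, A405; % release = released/total ×100, minus vehicle.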

[7] = molecular target: T1, Mas-related G-protein coupled receptor member X2; experiment: Agonist activity at MRGPRX2 (unknown origin) expressed in HTLA cells assessed as induction of beta-arrestin 2 recruitment incubated for 18 to 24 hrs by PRESTO-Tango assay; format: functional, cell-based
[8] = molecular target: T3, Mas-related G-protein coupled receptor member X2 (Homo sapiens); experiment: Agonist activity at MRGPRX2 receptor in human LAD2 cells assessed as increase in degranulation incubated for 30 mins in presence of naloxone by beta-hexosaminidase assay; format: functional, cell-based; in short: as §2
HTLA [9] = experiment: Agonist activity at MRGPRX2 E164Q mutant (unknown origin) expressed in HTLA cells assessed as induction of beta-arrestin 2 recruitment incubated for 18 to 24 hrs by PRESTO-Tango assay; format: cell-based; details: Homo sapiens, filed as agonist, time 18-24 hrs; in short: as §1
[10] = Cytotoxicity against HTLA cells expressing MRGPRX2 (unknown origin) at 1 uM after 24 hrs; format: toxicity, cell-based; details: human
[11] = molecular target: T4, Mitogen-activated protein kinase 10 (Homo sapiens, UniProt P53779); experiment: Inhibition of JNK3 (unknown origin) by Kinome scan method
[12] = molecular target: T5, Tyrosine-protein kinase BTK (Homo sapiens, UniProt Q06187); experiment: Inhibition of BTK (unknown origin) by Kinome scan method
[13] = molecular target: T3, Mas-related G-protein coupled receptor member X2 (Homo sapiens); experiment: Agonist activity at MRGPRX2 (unknown origin) expressed in HTLA cells assessed as induction of beta-arrestin 2 recruitment at 10 uM incubated for 18 to 24 hrs by PRESTO-Tango assay; format: functional, cell-based; details: filed as agonist, time 18-24 hrs; in short: as §1
[14] = molecular target: T3, Mas-related G-protein coupled receptor member X2 (Homo sapiens); experiment: Agonist activity at MRGPRX2 receptor in human LAD2 cells assessed as increase in intracellular calcium release by FLIPR assay; format: functional, cell-based; details: filed as agonist
In short: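 LAD2 human mast cells seeded 50,000/well in Tyrode's buffer with calcium dye, 1 h before drug; 10 s baseline, drug added, fluorescence followed 120 s; expressed as fold calcium release over baseline; n=3 in triplicate.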

[15] = molecular target: T6, Mitogen-activated protein kinase 8 (Homo sapiens, UniProt P45983); experiment: Inhibition of JNK1 (unknown origin) by Kinome scan method
[16] = molecular target: T4, Mitogen-activated protein kinase 10; experiment: Binding affinity to JNK3 (unknown origin) assessed dissociation constant by Kinome scan method
[17] = molecular target: T6, Mitogen-activated protein kinase 8; experiment: Binding affinity to JNK1 (unknown origin) assessed dissociation constant by Kinome scan method
[18] = molecular target: T5, Tyrosine-protein kinase BTK; experiment: Binding affinity to BTK (unknown origin) assessed dissociation constant by Kinome scan method
[19] = molecular target: T3, Mas-related G-protein coupled receptor member X2 (Homo sapiens); experiment: Agonist activity at MRGPRX2 (unknown origin) expressed in HTLA cells assessed as induction of beta-arrestin 2 recruitment <10 uM incubated for 18 to 24 hrs by PRESTO-Tango assay; format: functional, cell-based; details: filed as agonist, time 18-24 hrs; in short: as §1
[20] = molecular target: T3, Mas-related G-protein coupled receptor member X2 (Homo sapiens); experiment: Agonist activity at N-terminal Flag-tagged human MRGPRX2 receptor expressed in tetracycline-induced FLP-IN/T-REX 293 cells assessed as increase in intracellular calcium release < 10 uM by FLIPR assay; format: functional, cell-based; details: filed as agonist
In short: (§3)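 FLIPR calcium: FLP-IN/T-REX HEK-293-T stable line with N-terminal FLAG codon-optimized receptor, induced 24 h with 1 μg/mL tetracycline in 1% dialyzed FBS (uninduced cells as control); FLIPR calcium dye plus 2.5 mM probenecid 1 h 37°C; 10 s baseline, then drug in HBSS/20 mM HEPES/probenecid pH 7.4, 16-point curve 10 μM to 0.003 nM; fluorescence 120 s; fold over basal, n=3 triplicate.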

[21] = molecular target: Delta-type opioid receptor (Homo sapiens, UniProt P41143); experiment: Displacement of [3H]-Naltrindole from DOR (unknown origin)
[22] = molecular target: T3, Mas-related G-protein coupled receptor member X2 (Homo sapiens); experiment: Agonist activity at N-terminal Flag-tagged human MRGPRX2 receptor expressed in tetracycline-induced HEK-T cells assessed as increase in intracellular calcium release by FLIPR assay; format: functional, cell-based; details: HEK-T cell, filed as agonist; in short: as §3
[23] = molecular target: T3, Mas-related G-protein coupled receptor member X2 (Homo sapiens); experiment: Agonist activity at MRGPRX2 receptor in human LAD2 cells assessed as increase in degranulation at 10 uM incubated for 30 mins by beta-hexosaminidase assay relative to control; format: functional, cell-based; details: filed as agonist; in short: as §2
[24] = molecular target: T3, Mas-related G-protein coupled receptor member X2 (Homo sapiens); experiment: Agonist activity at MRGPRX2 receptor in human LAD2 cells assessed as increase in degranulation at 10 uM incubated for 30 mins in presence of IgE by beta-hexosaminidase assay relative to control; format: functional, cell-based; details: filed as agonist; in short: as §2
Mu-type opioid receptor = Mu-type opioid receptor (Homo sapiens, UniProt P35372); experiment: Displacement of [3H]-DAMGO from MOR (unknown origin)
[25] = molecular target: T3, Mas-related G-protein coupled receptor member X2 (Homo sapiens); experiment: Agonist activity at N-terminal Flag-tagged human MRGPRX2 receptor expressed in HEK-T cells assessed as increase in intracellular calcium release by FLIPR assay; format: functional, cell-based; details: HEK-T cell; in short: as §3
[26] = molecular target: T2, Kappa-type opioid receptor; experiment: Displacement of [3H]-Diprenorphine from KOR (unknown origin)

T2 sequence (P41145 whole entry): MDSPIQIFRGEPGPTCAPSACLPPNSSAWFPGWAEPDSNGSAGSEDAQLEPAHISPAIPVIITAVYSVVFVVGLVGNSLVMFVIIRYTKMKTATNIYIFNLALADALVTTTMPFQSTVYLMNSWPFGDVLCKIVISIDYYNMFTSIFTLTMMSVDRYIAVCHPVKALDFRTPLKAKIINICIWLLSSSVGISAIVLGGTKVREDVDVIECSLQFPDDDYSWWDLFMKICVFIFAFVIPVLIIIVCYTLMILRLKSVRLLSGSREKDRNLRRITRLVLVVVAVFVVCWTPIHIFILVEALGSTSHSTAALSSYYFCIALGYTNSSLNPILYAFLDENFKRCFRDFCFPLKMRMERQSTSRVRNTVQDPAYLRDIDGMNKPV
T4 sequence (P53779 whole entry): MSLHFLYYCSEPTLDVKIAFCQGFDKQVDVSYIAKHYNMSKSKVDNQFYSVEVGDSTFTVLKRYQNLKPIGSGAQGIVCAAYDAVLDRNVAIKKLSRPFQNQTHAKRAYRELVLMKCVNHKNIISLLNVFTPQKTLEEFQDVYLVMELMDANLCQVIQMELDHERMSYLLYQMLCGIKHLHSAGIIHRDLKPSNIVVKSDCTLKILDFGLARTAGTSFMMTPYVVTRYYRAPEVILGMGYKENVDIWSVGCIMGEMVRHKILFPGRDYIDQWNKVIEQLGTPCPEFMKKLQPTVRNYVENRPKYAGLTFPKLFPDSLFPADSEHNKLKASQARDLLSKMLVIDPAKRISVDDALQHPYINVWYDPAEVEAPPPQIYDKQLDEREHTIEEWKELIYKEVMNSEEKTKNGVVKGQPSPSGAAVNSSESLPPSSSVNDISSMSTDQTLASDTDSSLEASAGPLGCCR
T6 sequence (P45983 whole entry): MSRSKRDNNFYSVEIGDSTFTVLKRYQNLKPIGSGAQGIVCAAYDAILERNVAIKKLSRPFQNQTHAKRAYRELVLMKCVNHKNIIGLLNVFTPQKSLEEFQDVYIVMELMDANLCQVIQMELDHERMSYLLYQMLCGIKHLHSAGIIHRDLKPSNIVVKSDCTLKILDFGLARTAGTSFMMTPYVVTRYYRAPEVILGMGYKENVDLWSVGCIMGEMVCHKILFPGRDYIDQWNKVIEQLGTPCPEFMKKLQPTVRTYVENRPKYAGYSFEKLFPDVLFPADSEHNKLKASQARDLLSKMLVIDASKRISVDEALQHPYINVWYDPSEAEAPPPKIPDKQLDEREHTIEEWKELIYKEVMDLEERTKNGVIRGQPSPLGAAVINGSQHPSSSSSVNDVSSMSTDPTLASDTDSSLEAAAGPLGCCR
T5 sequence (Q06187 whole entry): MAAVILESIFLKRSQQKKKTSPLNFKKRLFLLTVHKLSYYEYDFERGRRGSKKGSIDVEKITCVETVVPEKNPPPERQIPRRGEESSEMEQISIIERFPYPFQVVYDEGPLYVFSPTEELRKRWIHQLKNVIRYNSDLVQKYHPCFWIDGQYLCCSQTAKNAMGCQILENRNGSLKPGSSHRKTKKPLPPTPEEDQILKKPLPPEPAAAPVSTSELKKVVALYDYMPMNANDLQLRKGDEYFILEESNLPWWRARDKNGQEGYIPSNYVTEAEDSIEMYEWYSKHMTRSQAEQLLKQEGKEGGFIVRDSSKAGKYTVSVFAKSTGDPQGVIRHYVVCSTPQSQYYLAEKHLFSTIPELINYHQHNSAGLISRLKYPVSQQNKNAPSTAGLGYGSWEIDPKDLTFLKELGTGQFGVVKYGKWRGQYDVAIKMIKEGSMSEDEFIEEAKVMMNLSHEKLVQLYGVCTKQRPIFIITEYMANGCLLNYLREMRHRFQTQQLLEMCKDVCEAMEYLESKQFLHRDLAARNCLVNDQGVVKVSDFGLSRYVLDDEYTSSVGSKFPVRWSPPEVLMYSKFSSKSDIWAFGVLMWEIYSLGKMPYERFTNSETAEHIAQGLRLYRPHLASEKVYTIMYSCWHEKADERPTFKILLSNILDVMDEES
Chain of Mu-type opioid receptor (P35372 whole entry): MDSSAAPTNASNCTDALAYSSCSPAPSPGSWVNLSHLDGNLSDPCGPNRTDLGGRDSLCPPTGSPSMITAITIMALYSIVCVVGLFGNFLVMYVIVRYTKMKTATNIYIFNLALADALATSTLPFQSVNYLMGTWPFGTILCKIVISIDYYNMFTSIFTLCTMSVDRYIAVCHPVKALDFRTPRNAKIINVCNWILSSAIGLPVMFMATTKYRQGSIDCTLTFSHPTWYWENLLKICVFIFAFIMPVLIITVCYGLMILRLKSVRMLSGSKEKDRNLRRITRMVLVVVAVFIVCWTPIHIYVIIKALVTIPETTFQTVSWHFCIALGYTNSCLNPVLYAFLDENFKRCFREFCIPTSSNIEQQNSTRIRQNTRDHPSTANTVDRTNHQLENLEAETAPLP
Chain of Delta-type opioid receptor (P41143 whole entry): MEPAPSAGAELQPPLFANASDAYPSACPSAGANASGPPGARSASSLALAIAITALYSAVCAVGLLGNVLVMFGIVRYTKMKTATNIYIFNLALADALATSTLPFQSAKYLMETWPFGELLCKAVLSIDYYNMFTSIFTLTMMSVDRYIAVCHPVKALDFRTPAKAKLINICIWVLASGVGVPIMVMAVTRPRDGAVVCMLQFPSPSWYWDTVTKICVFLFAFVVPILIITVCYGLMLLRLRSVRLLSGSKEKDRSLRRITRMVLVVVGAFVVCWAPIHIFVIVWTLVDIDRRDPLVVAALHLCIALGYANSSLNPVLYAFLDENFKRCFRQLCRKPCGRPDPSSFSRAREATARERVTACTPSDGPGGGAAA

CC[C@H](C)[C@H](NC(=O)[C@H](CCCNC(=N)N)NC(=O)[C@H](CCCNC(=N)N)NC(=O)[C@H](CC(C)C)NC(=O)[C@H](Cc1ccccc1)NC(=O)CNC(=O)CNC(=O)[C@@H](N)Cc1ccc(O)cc1)C(=O)N[C@@H](CCCNC(=N)N)C(=O)N1CCC[C@H]1C(=O)N[C@@H](CCCCN)C(=O)N[C@@H](CC(C)C)C(=O)N[C@@H](CCCCN)C(=O)O [ANALOG OF DYNORPHIN A]
EC50 ([1]; read-out: EC50): 1.1 µM | EC50 [2]: 6 pM | Activity [3]: inactive | Activity (HTLA [4]): inactive | Activity (HTLA [5]): inactive | Activity [6]: Active | EC50 ([7]; read-out: pEC50 (converted)): 30.2 µM | Activity [8]: inactive | Activity (HTLA [9]): Active

C[C@@H]1C[C@H]2Cc3ncc(-c4ccc5c(n4)C[C@@H]4C[C@@H](C)C[C@]56NCCC[C@H]46)cc3[C@]3(C1)NCCC[C@H]23 [COMPLANADINE A]
EC50 ([1]; read-out: EC50): 18 µM | EC50 ([7]; read-out: pEC50 (converted)): 0.692 µM | Activity [10]: Toxic

Cc1cc2nc(-c3ccccc3)cc(N3CCC(N(C)C)C3)n2n1 (stereo not given)
IC50 [11]: 20 µM | IC50 [12]: 20 µM | Activity [13]: Active | Activity [14]: Active | EC50 ([7]; read-out: EC50): 3 µM | IC50 [15]: 20 µM | Kd [16]: > 30 µM | Kd [17]: 19 µM | Kd [18]: 27 µM | Activity [19]: Active | Activity [20]: Active

CN1CCC2(c3cccc(O)c3)Cc3nc4ccccc4cc3CC2C1 (racemic)
EC50 ([1]; read-out: EC50): 0.74 µM | EC50 ([1]; read-out: pEC50 (converted)): 0.646 µM | EC50 [21]: 0.0131 µM | Ki [21]: 0.00294 µM | Activity [3]: inactive | Activity [22]: Active | Activity [23]: 70% | Activity [24]: 70% | Activity [14]: Active | Activity [6]: Active | EC50 ([7]; read-out: pEC50 (converted)): 1.82 µM | Activity [8]: inactive | EC50 (Mu-type opioid receptor): 0.324 µM | Ki (Mu-type opioid receptor): 0.239 µM | Activity [25]: inactive | EC50 [26]: 88.7 µM | Ki [26]: 22 µM
